Columns and labels:
Protein smoothened [1] = target: T1, Protein smoothened (Homo sapiens, UniProt Q99835); test: Displacement of BODIPY-cyclopamine from human Smo expressed in HEK293 cells in presence of 20% normal human serum; assay type: cell-based
How it was run: (§1)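 Competition binding: displacement of fluorescently labeled bodipy-cyclopamine from recombinant human Smo expressed in HEK-293 cells. Run in 2% fetal calf serum and, separately, in 20% normal human serum. IC50 values are means of at least five experiments.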

Protein smoothened [2] = target: T1, Protein smoothened; test: Displacement of BODIPY-cyclopamine from human Smo expressed in HEK293 cells in presence of 2% fetal calf serum; assay type: cell-based; how it was run: as §1
[3] = Half life in rat; assay type: ADME, organism-based; conditions: in vivo
[4] = Volume of distribution at steady state in rat; assay type: ADME, organism-based; conditions: in vivo, read-out: Vdss
Rattus norvegicus = organism: Rattus norvegicus; test: Clearance in rat; assay type: ADME, organism-based; conditions: in vivo
[5] = Oral bioavailability in rat; assay type: ADME, organism-based; conditions: in vivo
CYP3A4 = CYP3A4 (Homo sapiens, UniProt P08684); test: Inhibition of CYP3A4 at 10 uM; assay type: ADME
CYP2C9 = CYP2C9 (Homo sapiens, UniProt P11712); test: Inhibition of CYP2C9 at 10 uM; assay type: ADME
[6] = Plasma protein binding in human assessed as unbound fraction; assay type: ADME, cell-free
[7] = Antiproliferative activity against irradiated Ptch +/- mouse medulloblastoma cells; assay type: functional; conditions: Medulloblastoma cell, light or radiation study
How it was run: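 Proliferation of irradiated Ptch +/- mouse medulloblastoma cells, which depend on the Hh pathway; readout reported as CC50.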

Canis familiaris = organism: Canis familiaris; test: Clearance in dog; assay type: ADME, organism-based, Canis lupus familiaris; conditions: in vivo
[8] = Volume of distribution at steady state in dog; assay type: ADME, organism-based, Canis lupus familiaris; conditions: in vivo, read-out: Vdss
[9] = Oral bioavailability in dog; assay type: ADME, organism-based, Canis lupus familiaris; conditions: in vivo
[10] = Half life in dog; assay type: ADME, organism-based, Canis lupus familiaris; conditions: in vivo

T1 sequence (Q99835 whole entry): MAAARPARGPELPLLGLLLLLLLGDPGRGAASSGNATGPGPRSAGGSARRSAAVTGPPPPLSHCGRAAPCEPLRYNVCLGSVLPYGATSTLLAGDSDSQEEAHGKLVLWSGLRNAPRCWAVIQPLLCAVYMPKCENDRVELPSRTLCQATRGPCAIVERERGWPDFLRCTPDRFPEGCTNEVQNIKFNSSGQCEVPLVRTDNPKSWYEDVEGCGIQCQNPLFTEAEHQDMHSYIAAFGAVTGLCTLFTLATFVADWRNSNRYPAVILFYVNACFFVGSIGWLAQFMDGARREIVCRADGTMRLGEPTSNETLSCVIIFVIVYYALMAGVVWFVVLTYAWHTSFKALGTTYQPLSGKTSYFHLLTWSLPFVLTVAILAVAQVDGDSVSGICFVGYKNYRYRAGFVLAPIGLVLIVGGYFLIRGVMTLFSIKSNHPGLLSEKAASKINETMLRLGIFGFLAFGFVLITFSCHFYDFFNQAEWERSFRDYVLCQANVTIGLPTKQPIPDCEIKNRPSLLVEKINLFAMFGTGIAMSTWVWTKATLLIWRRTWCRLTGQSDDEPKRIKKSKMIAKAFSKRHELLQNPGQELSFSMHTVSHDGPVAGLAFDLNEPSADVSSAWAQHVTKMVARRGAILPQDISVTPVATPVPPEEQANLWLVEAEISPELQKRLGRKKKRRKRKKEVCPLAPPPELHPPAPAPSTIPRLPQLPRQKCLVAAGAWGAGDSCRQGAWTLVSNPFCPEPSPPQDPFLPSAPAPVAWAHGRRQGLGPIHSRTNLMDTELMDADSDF
Sequence of CYP2C9 (P11712 whole entry): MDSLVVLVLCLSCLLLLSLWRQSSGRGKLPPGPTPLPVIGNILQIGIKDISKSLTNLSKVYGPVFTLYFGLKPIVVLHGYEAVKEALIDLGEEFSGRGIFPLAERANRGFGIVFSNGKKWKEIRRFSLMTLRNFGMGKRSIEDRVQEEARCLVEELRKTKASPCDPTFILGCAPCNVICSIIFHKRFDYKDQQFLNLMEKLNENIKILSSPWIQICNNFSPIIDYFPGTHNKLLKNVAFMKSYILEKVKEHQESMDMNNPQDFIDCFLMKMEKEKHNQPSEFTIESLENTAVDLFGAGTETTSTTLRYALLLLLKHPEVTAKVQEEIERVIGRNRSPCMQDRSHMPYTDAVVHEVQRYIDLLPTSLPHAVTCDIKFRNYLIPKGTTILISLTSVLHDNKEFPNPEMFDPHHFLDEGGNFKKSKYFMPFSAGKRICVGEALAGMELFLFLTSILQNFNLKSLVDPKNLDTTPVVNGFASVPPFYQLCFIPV
Sequence of CYP3A4 (P08684 whole entry): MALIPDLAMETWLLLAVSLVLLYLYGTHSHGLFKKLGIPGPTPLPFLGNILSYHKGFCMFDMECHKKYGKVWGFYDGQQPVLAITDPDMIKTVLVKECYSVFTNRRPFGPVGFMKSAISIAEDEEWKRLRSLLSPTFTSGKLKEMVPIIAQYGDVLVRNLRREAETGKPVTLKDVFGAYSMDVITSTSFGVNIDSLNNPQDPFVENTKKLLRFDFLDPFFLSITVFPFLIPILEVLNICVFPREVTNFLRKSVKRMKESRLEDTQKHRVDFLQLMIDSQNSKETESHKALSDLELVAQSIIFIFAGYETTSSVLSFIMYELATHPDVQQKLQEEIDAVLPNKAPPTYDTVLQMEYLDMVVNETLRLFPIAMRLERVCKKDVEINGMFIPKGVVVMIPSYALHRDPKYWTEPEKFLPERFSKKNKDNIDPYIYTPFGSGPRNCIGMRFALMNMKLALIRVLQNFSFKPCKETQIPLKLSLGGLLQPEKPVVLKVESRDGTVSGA

| IC50 (Protein smoothened [1]) [nM] | IC50 (Protein smoothened [2]) [nM] | half-life [3] [h] | Vd [4] [L/kg] | clearance (Rattus norvegicus) [mL/min/kg] | bioavailability [5] [%] | SMILES | further results |
| --- | --- | --- | --- | --- | --- | --- | --- |
| 520 | 180 | – | – | – | – | O=C(Nc1c(Cl)cc(F)cc1Cl)N1CCN2C(=O)N([C@H]3C[C@@H]3c3ccccc3)C(=O)[C@@H]2C1 | – |
| 15 | 4 | 1.3 | 4.1 | 54 | – | O=C(Nc1cccnc1-c1cccc(Cl)c1)N1CCN2C(=O)N([C@H]3C[C@@H]3c3ccccc3)C(=O)[C@@H]2C1 | – |
| 450 | 100 | 5.4 | 0.5 | 2 | 56 | N#Cc1cc(Cl)c(NC(=O)N2CCN3C(=O)N([C@H]4C[C@@H]4c4ccccc4)C(=O)[C@@H]3C2)c(Cl)c1 | – |
| – | 95 | – | – | – | – | O=C(Nc1ccccc1-c1ccccc1)N1CCN2C(=O)N(C3CC3c3ccccc3)C(=O)C2C1 (stereo in doubt; 5) | – |
| – | 1700 | – | – | – | – | O=C(Nc1cccc(Cl)c1Cl)N1CCN2C(=O)N([C@@H]3C[C@H]3c3ccccc3)C(=O)[C@H]2C1 | – |
| 12 | 12 | 4.9 | 6.7 | 54 | 31 | O=C(Nc1cccnc1-c1ccccc1)N1CCN2C(=O)N([C@H]3C[C@@H]3c3ccccc3)C(=O)[C@@H]2C1 | – |
| 1600 | 1200 | – | – | – | – | C[C@]12CN(C(=O)Nc3ccccc3-c3ccccc3)CCN1C(=O)N([C@H]1C[C@@H]1c1ccccc1)C2=O | – |
| 70 | 21 | 2.7 | 8 | 56 | – | O=C(Nc1ccccc1-c1ccccc1)N1CCN2C(=O)N([C@H]3C[C@@H]3c3ccccc3)C(=O)[C@@H]2C1 | inhibition at 10 µM (CYP3A4): 50%; inhibition at 10 µM (CYP2C9): 50%; fraction unbound [6]: 0.044; CC50 [7]: 2 nM |
| 22 | 16 | 3.8 | 6 | 48 | 43 | N#Cc1cccc(-c2ncccc2NC(=O)N2CCN3C(=O)N([C@H]4C[C@@H]4c4ccccc4)C(=O)[C@@H]3C2)c1 | – |
| 690 | 230 | 2.2 | 8 | 46 | 30 | O=C(Nc1cccc(Cl)c1Cl)N1CCN2C(=O)N([C@H]3C[C@@H]3c3ccccc3)C(=O)[C@@H]2C1 | clearance (Canis familiaris): 4 mL/min/kg; Vd [8]: 2.5 L/kg; bioavailability [9]: 97%; half-life [10]: 10 h; CC50 [7]: 12 nM |
| – | 670 | – | – | – | – | O=C(Nc1cccc(Cl)c1Cl)N1CCN2C(=O)N([C@@H]3C[C@H]3c3ccccc3)C(=O)[C@@H]2C1 | – |
| 32 | 18 | – | – | – | – | O=C(Nc1ccnn1-c1cccc(Cl)c1)N1CCN2C(=O)N([C@H]3C[C@@H]3c3ccccc3)C(=O)[C@@H]2C1 | – |
| – | 35 | – | – | – | – | O=C(Nc1ccccc1-c1ccccc1)N1CCN2C(=O)N(C3CC3c3ccccc3)C(=O)C2C1 (stereo in doubt; 6) | – |
| 60 | 19 | – | – | – | – | C[C@@]12CN(C(=O)Nc3ccccc3-c3ccccc3)CCN1C(=O)N([C@H]1C[C@@H]1c1ccccc1)C2=O | – |
| – | 48 | – | – | – | – | O=C(Nc1ccccc1-c1ccccc1)N1CCN2C(=O)N(C3CC3c3ccccc3)C(=O)C2C1 (stereo in doubt; 3) | – |
| 9 | 7 | – | – | – | – | O=C(Nc1ccnn1-c1cccc(F)c1)N1CCN2C(=O)N([C@H]3C[C@@H]3c3ccccc3)C(=O)[C@@H]2C1 | – |
| 68 | 42 | 3.2 | 0.6 | 5 | 74 | CS(=O)(=O)c1cc(Cl)c(NC(=O)N2CCN3C(=O)N([C@H]4C[C@@H]4c4ccccc4)C(=O)[C@@H]3C2)c(Cl)c1 | clearance (Canis familiaris): 1.7 mL/min/kg; Vd [8]: 0.3 L/kg; half-life [10]: 1 h |
| 42 | 21 | 10 | 10 | 58 | 41 | O=C(Nc1cccnc1-c1ccsc1)N1CCN2C(=O)N([C@H]3C[C@@H]3c3ccccc3)C(=O)[C@@H]2C1 | clearance (Canis familiaris): 7.6 mL/min/kg; Vd [8]: 1 L/kg; half-life [10]: 3.1 h |
| 120 | 77 | 0.6 | 2.1 | 41 | – | CN(C)C(=O)c1cc(Cl)c(NC(=O)N2CCN3C(=O)N([C@H]4C[C@@H]4c4ccccc4)C(=O)[C@@H]3C2)c(Cl)c1 | – |
| – | 650 | – | – | – | – | O=C(Nc1cccc(Cl)c1Cl)N1CCN2C(=O)N([C@H]3C[C@@H]3c3ccccc3)C(=O)[C@H]2C1 | – |

Reference: ChEMBL document CHEMBL1811786, “Identification of MK-5710 ((8aS)-8a-methyl-1,3-dioxo-2-[(1S,2R)-2-phenylcyclo- propyl]-N-(1-phenyl-1H-pyrazol-5-yl)hexahydro-imidazo[1,5-a]pyrazine-7(1H)-carboxamide), a potent smoothened antagonist for use in Hedgehog pathway dependent malignancies, part 2” (Bioorg Med Chem Lett, 2011)
